Test results published in ChEMBL document CHEMBL1133365, “Synthesis and class III type antiarrhythmic activity of 4-aroyl (and aryl)-l-aralkylpiperazines” (2000).

Columns and labels:
[1] = organism: Mustela putorius furo; assay: Peak isometric tension during the basic stimulus trains (S1) during control and compound induced tension, expressed as percent control.; assay type: functional
Summary of the method: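 Same preparation: buffer pH 7.3, 5% CO2/95% O2, 37 °C, timolol 0.1 mM, 3 msec constant-current stimulation. Isometric force was recorded, and peak tension was taken during the basic S1 stimulus trains. Readings were made at steady state, about 15 min after each concentration. The change is expressed as percent of control.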

[2] = organism: Mustela putorius furo; assay: Dose required to produce 20% increase in effective refractory period in male ferret.; assay type: functional
Summary of the method: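 Isolated tissue in buffer (mM: KCl 4, MgCl2 1.0, NaHCO3 25, KH2PO4 1.2, CaCl2 2, dextrose 11), pH 7.3, gassed 5% CO2/95% O2, 37 °C. Timolol 0.1 mM present. Stimulated with 3 msec constant-current pulses. Duplicate control readings, then each concentration read at steady state (~15 min). EC20 is the mean dose giving a 20% rise in ERP, in μM.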

In the case of `O=[N+]([O-])c1ccc(CCN2CCC(c3ccc([N+](=O)[O-])cc3)CC2)cc1`, the Tension [1] is reported as 0% and the EC20 [2] is reported as 300 nM.
`CS(=O)(=O)Nc1ccc(OCCN2CCN(C(=O)c3ccc(NS(C)(=O)=O)cc3)CC2)cc1` was tested, and the Tension [1] was -13% and the EC20 [2] was 15000 nM.
`O=[N+]([O-])c1ccc(N2CCN(CCc3ccccc3)CC2)cc1` gave a Tension [1] of -6% and an EC20 [2] of 500 nM.
`Nc1ccc(CCN2CCN(c3ccncc3)CC2)cc1` gave a Tension [1] of 9% and an EC20 [2] of 15000 nM.
`Cc1cccc(CCN2CCC(C(=O)c3ccc(NS(C)(=O)=O)cc3)CC2)n1` gave a Tension [1] of 9% and an EC20 [2] of 20 nM.
With `CC(C)NCC(O)c1ccc(NS(C)(=O)=O)cc1` (centres undefined) [SOTALOL] the Tension [1] was -13% and the EC20 [2] was 3500 nM.
`O=C(c1cccc([N+](=O)[O-])c1)N1CCN(CCc2ccc([N+](=O)[O-])cc2)CC1` gave a Tension [1] of -7% and an EC20 [2] of 270 nM.
Work on `O=C(c1ccncc1)N1CCN(CCc2ccc([N+](=O)[O-])cc2)CC1` yielded a Tension [1] of 19% and an EC20 [2] of 1000 nM.
With `Nc1ccc(CCN2CCC(c3ccc(N)cc3)CC2)cc1` the Tension [1] was 15% and the EC20 [2] was 2000 nM.
`O=[N+]([O-])c1ccc(CCN2CCN(c3ccccc3)CC2)cc1` gave a Tension [1] of 10% and an EC20 [2] of 800 nM.
For `O=C(c1ccc(Cl)cc1)C1CCN(CCc2ccc([N+](=O)[O-])cc2)CC1`, the Tension [1] was -4% and the EC20 [2] was 300 nM.
`O=C(c1ccc([N+](=O)[O-])cc1)N1CCN(CCc2ccc([N+](=O)[O-])cc2)CC1` showed a Tension [1] of -3% and an EC20 [2] of 3 nM.
With `CS(=O)(=O)Nc1ccc(C(=O)N2CCN(CCc3ccccc3)CC2)cc1` the Tension [1] was 5% and the EC20 [2] was 680 nM.
Molecule `O=[N+]([O-])c1ccc(CCN2CCN(c3ccc([N+](=O)[O-])cn3)CC2)cc1` has a Tension [1] of -21% and an EC20 [2] of 1300 nM.
Work on `O=C(c1ccc([N+](=O)[O-])cc1)N1CCN(CCc2ccc([N+](=O)[O-])s2)CC1` yielded a Tension [1] of -17% and an EC20 [2] of 10 nM.
With `O=C(c1ccc([N+](=O)[O-])cc1)N1CCN(C(=O)c2ccc([N+](=O)[O-])cc2)CC1` the Tension [1] was -6% and the EC20 [2] was 7000 nM.
Work on `O=[N+]([O-])c1ccc(CCN2CCN(c3ccncc3)CC2)cc1` yielded a Tension [1] of 8% and an EC20 [2] of 30 nM.
With `O=C(c1ccc([N+](=O)[O-])cc1)N1CCN(Cc2ccc([N+](=O)[O-])cc2)CC1` the Tension [1] was -44% and the EC20 [2] was 3500 nM.
For `Nc1ccc(CCN2CCN(c3ccc(N)cc3)CC2)cc1`, the Tension [1] was -53% and the EC20 [2] was >100000 nM.
Molecule `O=C(c1ccc([N+](=O)[O-])cc1)N1CCNCC1` has a Tension [1] of -33% and an EC20 [2] of 20000 nM.
With `O=C(CN1CCN(C(=O)c2ccc([N+](=O)[O-])cc2)CC1)Nc1ccc([N+](=O)[O-])cc1` the Tension [1] was 5% and the EC20 [2] was 35 nM.
Molecule `CS(=O)(=O)Nc1ccc(CCN2CCN(C(=O)c3ccc(NS(C)(=O)=O)cc3)CC2)cc1` has a Tension [1] of 1% and an EC20 [2] of 2000 nM.
For `O=C(c1ccc([N+](=O)[O-])o1)N1CCN(CCc2ccc([N+](=O)[O-])cc2)CC1`, the Tension [1] was -2% and the EC20 [2] was 140 nM.
Work on `O=[N+]([O-])c1ccc(CCN2CCN(S(=O)(=O)c3ccc([N+](=O)[O-])cc3)CC2)cc1` yielded a Tension [1] of -24% and an EC20 [2] of 1000 nM.
For `O=C(c1ccccc1)N1CCN(CCc2ccc([N+](=O)[O-])cc2)CC1`, the Tension [1] was -7% and the EC20 [2] was 140 nM.
For `O=[N+]([O-])c1ccc(OCCN2CCN(c3ccc([N+](=O)[O-])cc3)CC2)cc1`, the Tension [1] was -27% and the EC20 [2] was 350 nM.
For `O=C(c1ccc([N+](=O)[O-])cc1)N1CCN(CCOc2ccc([N+](=O)[O-])cc2)CC1`, the Tension [1] was 0% and the EC20 [2] was 60 nM.
With `O=[N+]([O-])c1ccc(CCN2CCN(c3ccc([N+](=O)[O-])cc3)CC2)cc1` the Tension [1] was 5% and the EC20 [2] was 30 nM.
In the case of `Nc1ccc(CCN2CCN(C(=O)c3ccc([N+](=O)[O-])cc3)CC2)cc1`, the Tension [1] is reported as -14% and the EC20 [2] is reported as 1400 nM.
`CS(=O)(=O)Nc1ccc(C(=O)N2CCN(CCc3ccc([N+](=O)[O-])cc3)CC2)cc1` gave a Tension [1] of 1% and an EC20 [2] of 60 nM.
In the case of `Nc1ccc(OCCN2CCN(c3ccc(N)cc3)CC2)cc1`, the Tension [1] is reported as -43% and the EC20 [2] is reported as >100000 nM.
In the case of `O=C(c1ccc([N+](=O)[O-])cc1)N1CCN(CCc2ccccc2)CC1`, the Tension [1] is reported as -8% and the EC20 [2] is reported as 160 nM.
Work on `CS(=O)(=O)Nc1ccc(CCN2CCN(C(=O)c3ccc([N+](=O)[O-])cc3)CC2)cc1` yielded a Tension [1] of 13% and an EC20 [2] of 160 nM.
In the case of `CN(CCOc1ccc(NS(C)(=O)=O)cc1)CCc1ccc(NS(C)(=O)=O)cc1` [DOFETILIDE], the Tension [1] is reported as 5% and the EC20 [2] is reported as 15 nM.
Work on `CS(=O)(=O)Nc1ccc(CCN2CCN(c3ccncc3)CC2)cc1` yielded a Tension [1] of 2% and an EC20 [2] of 220 nM.
Molecule `O=C(c1ccc([N+](=O)[O-])s1)N1CCN(CCc2ccc([N+](=O)[O-])cc2)CC1` has a Tension [1] of 0% and an EC20 [2] of 12 nM.
For `CS(=O)(=O)Nc1ccc(C(=O)N2CCN(CCOc3ccc(N(S(C)(=O)=O)S(C)(=O)=O)cc3)CC2)cc1`, the Tension [1] was -14% and the EC20 [2] was 25000 nM.
